Laboratory results as given in ChEMBL document CHEMBL4831496, “Noncovalent EGFR T790M/L858R inhibitors based on diphenylpyrimidine scaffold: Design, synthesis, and bioactivity evaluation for the treatment of NSCLC” (Eur J Med Chem, 2021).
Active and inactive are the calls of the source. The calls are words filed in the database; no cut-off is given here.

Legend:
NCI-H1975 [1] = test: Induction of cell cycle arrest in human NCI-H1975 cells assessed as accumulation of cells at G2/M phase at 0.125 uM incubated for 48 hrs by propidium iodide staining based flow cytometry analysis (reference value: 30.23%); format: functional
NCI-H1975 [2] = test: Induction of apoptosis in human NCI-H1975 cells assessed as necrotic cells at 2 uM incubated for 48 hrs by AnnexinV/FITC and propidium iodide staining based flow cytometry analysis (reference value: 2.99%); format: functional
NCI-H1975 [3] = test: Antimigratory activity against human NCI-H1975 cells assessed as narrowing of scratch width at 0.5 to 2 uM incubated for 24 to 48 hrs by scratch wound healing assay based fluorescence microscopic analysis; format: functional, cell-based; settings: dose 0.5-2 µM, time 24-48 hrs
In short: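 H1975 monolayers cultured 48 h at 37 °C, then scratched and washed with PBS. Cells treated at […] and imaged by fluorescence microscope at 0, 24 and 48 h, with an untreated negative control.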

[4] = Cytotoxicity against human HBE cells assessed as reduction in cell viability incubated for 72 hrs by CCK8 assay; format: cell-based
In short: (§1)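 Cells kept as monolayers at 37 °C, 5% CO2, seeded 3000-4000/well for 12 h, then exposed to compounds for 72 h. CCK-8 added for 1-2 h at 37 °C, absorbance read at 450 nm. Each dose run in triplicate, experiment repeated at least three times. IC50 taken from dose-response curves.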

NCI-H1975 [5] = test: Induction of cell cycle arrest in human NCI-H1975 cells assessed as accumulation of cells at G0/G1 phase at 2 uM incubated for 48 hrs by propidium iodide staining based flow cytometry analysis (reference value: 58.05%); format: functional
NCI-H1975 [6] = test: Induction of apoptosis in human NCI-H1975 cells assessed as viable cells at 2 uM incubated for 48 hrs by AnnexinV/FITC and propidium iodide staining based flow cytometry analysis (reference value: 94.9%); format: functional; settings: read-out: Activity
[7] = target: Epidermal growth factor receptor (Homo sapiens, UniProt P00533); test: Inhibition of wild type EGFR (unknown origin) measured after 60 mins by ADP-Glo kinase based luminescence assay
Sequence of Epidermal growth factor receptor (P00533 whole entry): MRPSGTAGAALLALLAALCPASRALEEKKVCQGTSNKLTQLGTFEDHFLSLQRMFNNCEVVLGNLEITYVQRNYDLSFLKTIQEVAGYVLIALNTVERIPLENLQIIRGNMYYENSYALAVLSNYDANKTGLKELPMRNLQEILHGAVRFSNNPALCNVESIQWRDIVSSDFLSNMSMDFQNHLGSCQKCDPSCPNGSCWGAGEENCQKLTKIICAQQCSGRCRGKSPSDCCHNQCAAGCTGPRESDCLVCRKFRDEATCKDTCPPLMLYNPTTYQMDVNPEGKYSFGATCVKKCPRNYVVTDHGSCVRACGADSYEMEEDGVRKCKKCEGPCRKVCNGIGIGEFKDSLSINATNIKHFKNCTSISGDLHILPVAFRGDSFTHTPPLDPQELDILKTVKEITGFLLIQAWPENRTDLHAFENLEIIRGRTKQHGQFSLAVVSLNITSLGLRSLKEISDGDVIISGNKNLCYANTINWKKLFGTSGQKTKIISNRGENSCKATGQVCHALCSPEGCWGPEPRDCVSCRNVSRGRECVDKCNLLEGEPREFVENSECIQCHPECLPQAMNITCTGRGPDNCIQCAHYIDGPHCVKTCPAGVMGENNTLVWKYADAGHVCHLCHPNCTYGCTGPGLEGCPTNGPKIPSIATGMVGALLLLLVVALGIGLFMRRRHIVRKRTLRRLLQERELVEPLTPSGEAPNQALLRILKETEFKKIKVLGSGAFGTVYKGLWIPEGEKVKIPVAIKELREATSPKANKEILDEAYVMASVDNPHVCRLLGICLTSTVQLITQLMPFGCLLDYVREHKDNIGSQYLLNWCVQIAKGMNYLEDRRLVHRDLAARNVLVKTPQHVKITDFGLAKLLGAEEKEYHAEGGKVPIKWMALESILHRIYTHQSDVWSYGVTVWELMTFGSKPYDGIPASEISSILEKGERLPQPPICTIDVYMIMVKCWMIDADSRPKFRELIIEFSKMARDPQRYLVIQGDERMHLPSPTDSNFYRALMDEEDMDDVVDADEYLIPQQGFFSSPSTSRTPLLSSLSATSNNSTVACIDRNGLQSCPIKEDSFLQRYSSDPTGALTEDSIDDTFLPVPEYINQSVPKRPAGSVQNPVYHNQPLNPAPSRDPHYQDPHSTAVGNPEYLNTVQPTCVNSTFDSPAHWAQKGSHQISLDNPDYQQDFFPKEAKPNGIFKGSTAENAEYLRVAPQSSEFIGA

ASPC1 = test: Antiproliferative activity against human ASPC1 cells assessed as reduction in cell viability incubated for 72 hrs by CCK8 assay; format: functional, cell-based; settings: ASPC1, 72 h; in short: as §1
NCI-H1975 [8] = test: Induction of apoptosis in human NCI-H1975 cells assessed as viable cells at 0.125 uM incubated for 48 hrs by AnnexinV/FITC and propidium iodide staining based flow cytometry analysis (reference value: 94.9%); format: functional; settings: read-out: Activity
L02 = test: Antiproliferative activity against human L02 cells assessed as reduction in cell viability incubated for 72 hrs by CCK8 assay; format: cell-based; settings: L02, 72 h
A-431 = test: Cytotoxicity against human A-431 cells harboring wild type EGFR assessed as reduction in cell viability incubated for 72 hrs by CCK8 assay; format: cell-based; settings: A-431, 72 h; in short: as §1
[9] = AUC (0 to infinity) in Sprague-Dawley rat at 25 mg/kg, iv by LC-MS/MS analysis; format: ADME, organism-based; parameters: route intravenous, time infinity, dose 25 mg/kg; settings: in vivo
In short: (§2)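 Male Sprague-Dawley rats (200 ± 20 g), acclimatised 1 week at 25 ± 2 °C, 50-60% RH; six rats given 25 mg/kg by tail vein. Retro-orbital blood into heparin at 10, 20, 40 min and 1, 2, 3, 4, 6, 8, 12, 24 h. Plasma ethyl acetate-extracted and quantified by LC-MS/MS, transition m/z 485.3/452.3.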

NCI-H1975 [10] = test: Induction of cell cycle arrest in human NCI-H1975 cells assessed as accumulation of cells at G0/G1 phase at 0.5 uM incubated for 48 hrs by propidium iodide staining based flow cytometry analysis (reference value: 58.05%); format: functional
NCI-H1975 [11] = test: Induction of apoptosis in human NCI-H1975 cells assessed as late apoptotic cells at 0.5 uM incubated for 48 hrs by AnnexinV/FITC and propidium iodide staining based flow cytometry analysis (reference value: 0.73%); format: functional
[12] = Elimination half life in Sprague-Dawley rat at 25 mg/kg, iv measured for 24 hrs by LC-MS/MS analysis; format: ADME, organism-based; settings: in vivo, read-out: beta t1/2 (converted); in short: as §2
NCI-H1975 [13] = test: Induction of cell cycle arrest in human NCI-H1975 cells assessed as accumulation of cells at G2/M phase at 0.5 uM incubated for 48 hrs by propidium iodide staining based flow cytometry analysis (reference value: 30.23%); format: functional
NCI-H1975 [14] = test: Induction of cell cycle arrest in human NCI-H1975 cells assessed as accumulation of cells at S phase at 0.5 uM incubated for 48 hrs by propidium iodide staining based flow cytometry analysis (reference value: 11.72%); format: functional
[15] = MRT (0 to t) in Sprague-Dawley rat at 25 mg/kg, iv measured for 24 hrs by LC-MS/MS analysis; format: ADME, organism-based; settings: in vivo; in short: as §2
NCI-H1975 [16] = test: Induction of apoptosis in human NCI-H1975 cells assessed as early apoptotic cells at 0.5 uM incubated for 48 hrs by AnnexinV/FITC and propidium iodide staining based flow cytometry analysis (reference value: 1.39%); format: functional
NCI-H1975 [17] = test: Induction of apoptosis in human NCI-H1975 cells assessed as late apoptotic cells at 2 uM incubated for 48 hrs by AnnexinV/FITC and propidium iodide staining based flow cytometry analysis (reference value: 0.73%); format: functional
NCI-H1975 [18] = test: Induction of apoptosis in human NCI-H1975 cells assessed as necrotic cells at 0.125 uM incubated for 48 hrs by AnnexinV/FITC and propidium iodide staining based flow cytometry analysis (reference value: 2.99%); format: functional
Homo sapiens = species: Homo sapiens; test: Selectivity index, ratio of IC50 for wild type EGFR (unknown origin) to IC50 for EGFR L858R/T790M double mutant (unknown origin)
NCI-H1975 [19] = test: Induction of cell cycle arrest in human NCI-H1975 cells assessed as accumulation of cells at G2/M phase at 2 uM incubated for 48 hrs by propidium iodide staining based flow cytometry analysis (reference value: 30.23%); format: functional
NCI-H1975 [20] = test: Antiproliferative activity against human NCI-H1975 cells harboring EGFR L858R/T790M mutant assessed as reduction in cell viability incubated for 72 hrs by CCK8 assay; format: functional, cell-based; settings: NCI-H1975, 72 h; in short: as §1
NCI-H1975 [21] = test: Induction of morphological changes in human NCI-H1975 cells assessed as increase in fusiform and sickle cell type abnormal cells at 0.5 to 2 uM incubated for 48 hrs by DAPI staining based fluorescence microscopic analysis; format: functional; settings: dose 0.5-2 µM
In short: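 H1975 cells seeded at about 2 × 10⁵/well for 12 h, then treated. Cells fixed in 10% formaldehyde for 10 min, stained with DAPI for 10 min at room temperature and examined by fluorescence microscopy. Cell shape was also viewed under natural light.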

NCI-H1975 [22] = test: Induction of cell cycle arrest in human NCI-H1975 cells assessed as accumulation of cells at S phase at 2 uM incubated for 48 hrs by propidium iodide staining based flow cytometry analysis (reference value: 11.72%); format: functional
[23] = Selectivity index, ratio of IC50 for human A-431 cells harboring wild type EGFR (unknown origin) to IC50 for human NCI-H1975 cells harboring EGFR L858R/T790M mutant
NCI-H23 = test: Antiproliferative activity against human NCI-H23 cells harboring KRAS mutant assessed as reduction in cell viability incubated for 72 hrs by CCK8 assay; format: functional, cell-based; settings: NCI-H23, 72 h; in short: as §1

O=C(NO)c1ccccc1Nc1nc(Nc2ccc(OCCN3CCOCC3)cc2)ncc1Cl
Activity (NCI-H1975 [1]): 64.66% | Activity (NCI-H1975 [2]): 0.14% | Activity (NCI-H1975 [3]): Active | IC50 [4]: 23600 nM | Activity (NCI-H1975 [5]): 57.28% | viability at 2 µM (NCI-H1975 [6]): 8.63% | IC50 [7]: 47.7 nM | IC50 (ASPC1): 169 nM | viability at 0.125 µM (NCI-H1975 [8]): 95.7% | IC50 (L02): 3050 nM | IC50 (A-431): 1070 nM | AUC(0-inf) [9]: 45200 ng·h/mL | Activity (NCI-H1975 [10]): 19.16% | Activity (NCI-H1975 [11]): 0.56% | half-life [12]: 9.51 h | Activity (NCI-H1975 [13]): 70.99% | Activity (NCI-H1975 [14]): 9.86% | MRT last at 24 h [15]: 8.2 h | Activity (NCI-H1975 [16]): 15.53% | Activity (NCI-H1975 [17]): 0.67% | Activity (NCI-H1975 [18]): 0.01% | Ratio IC50 (Homo sapiens): 43.4 | Activity (NCI-H1975 [19]): 31.9% | IC50 (NCI-H1975 [20]): 97.8 nM | Activity (NCI-H1975 [21]): Active | Activity (NCI-H1975 [22]): 10.83% | Ratio IC50 [23]: 10.9 | IC50 (NCI-H23): 625 nM
